Measured values reported in PMC4958041 (Journal of enzyme inhibition and medicinal chemistry, 2016).
pIC50: −log10 of the molar value. Like-named read-outs stand apart in the source and are kept apart here.

Assays:
human TMEM16A [1] = target: T1, human TMEM16A (Homo sapiens, UniProt Q5XXA6, DEL476-501); experiment: TMEM16A functional assay; format: cell-based; conditions: for TMEM16A inhibition activity on initial testing: tested at 10 µM, fluorescence plate reader assay
T1 sequence (Q5XXA6 with tags, fused parts or gaps isoform Q5XXA6-5 DEL539-564): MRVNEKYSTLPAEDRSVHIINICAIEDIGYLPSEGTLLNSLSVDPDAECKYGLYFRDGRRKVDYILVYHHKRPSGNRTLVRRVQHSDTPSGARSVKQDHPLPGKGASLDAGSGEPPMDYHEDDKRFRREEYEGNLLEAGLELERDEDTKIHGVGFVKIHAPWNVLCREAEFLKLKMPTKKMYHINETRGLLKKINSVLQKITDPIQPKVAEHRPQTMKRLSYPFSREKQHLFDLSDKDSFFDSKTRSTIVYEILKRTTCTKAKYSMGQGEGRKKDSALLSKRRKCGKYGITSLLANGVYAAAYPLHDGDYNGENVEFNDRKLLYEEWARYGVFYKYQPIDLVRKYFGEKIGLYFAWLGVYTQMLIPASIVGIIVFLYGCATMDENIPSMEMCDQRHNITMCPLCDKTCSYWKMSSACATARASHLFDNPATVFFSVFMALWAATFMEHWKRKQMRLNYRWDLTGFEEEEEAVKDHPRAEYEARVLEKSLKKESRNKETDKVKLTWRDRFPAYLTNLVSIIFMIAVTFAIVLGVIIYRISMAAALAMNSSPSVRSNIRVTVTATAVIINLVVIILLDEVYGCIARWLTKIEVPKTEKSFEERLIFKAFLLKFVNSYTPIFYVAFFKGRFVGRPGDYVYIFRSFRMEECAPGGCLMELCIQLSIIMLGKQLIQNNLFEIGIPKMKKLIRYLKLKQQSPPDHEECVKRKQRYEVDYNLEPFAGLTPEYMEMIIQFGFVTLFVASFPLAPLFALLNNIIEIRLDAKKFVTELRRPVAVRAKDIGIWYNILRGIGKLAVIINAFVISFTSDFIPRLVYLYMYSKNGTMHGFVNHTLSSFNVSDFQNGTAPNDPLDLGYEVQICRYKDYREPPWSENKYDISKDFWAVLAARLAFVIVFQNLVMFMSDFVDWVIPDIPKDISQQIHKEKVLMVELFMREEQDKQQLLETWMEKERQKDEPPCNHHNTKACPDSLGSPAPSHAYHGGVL
In short: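 FRT cells stably co-expressing human TMEM16A (abc isoform) and YFP-H148Q/I152L/F46L, assayed 24 h after plating. Wells washed twice with PBS; test compound added in DMSO for 10 min. Fluorescence read every 400 ms: 2 s baseline, 140 mM iodide added at 2 s, then 70 mM iodide containing 300 µM ATP at 6.4 s. Initial iodide influx rate fitted by non-linear regression. Screen at 10 µM; IC50 from concentration-inhibition data.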

human TMEM16A [2] = target: T1, human TMEM16A; experiment: Short-circuit current assay in FRT-TMEM16A cells; format: cell-based
In short: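 FRT cells stably expressing human TMEM16A, grown on Snapwell inserts and mounted in Ussing chambers. Basolateral membrane permeabilized with amphotericin B (250 µg/ml, 30 min). Chloride gradient: HCO3-buffered basolateral solution; apical 120 mM NaCl replaced by Na gluconate. 37 °C, 95% O2/5% CO2, 10-min stabilization. Test compound added apically 5 min before activation by 100 µM ATP. IC50 from short-circuit current concentration-dependence.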

human TMEM16A [3] = target: T1, human TMEM16A; conditions: read-out: IC50, short-circuit current assay of TMEM16A function; as reported previously; cited from earlier work

pIC50 (human TMEM16A [1]) | TMEM16A inhibition activity on initial testing (human TMEM16A [1]) | pIC50 (human TMEM16A [2]) | Compound | pIC50 (human TMEM16A [3])
5.21 | measurable activity | – | Cc1c(O)nc(SCC(=O)Nc2nc(-c3ccccc3)cs2)nc1C(F)(F)F [Compound 9ao, 2-(4-Hydroxy-5-methyl-6-trifluoromethyl-pyrimidin-2-ylsulfanyl)-N-(4-phenyl-thiazol-2-yl)-acetamide] | –
5.46 | measurable activity | ~6.00 | CCc1c(C)nc(SCC(=O)Nc2nc(-c3cccs3)cs2)nc1O [Compound 9bo, 2-(5-Ethyl-4-hydroxy-6-methyl-pyrimidin-2-ylsulfanyl)-N-(4-thiophen-2-yl-thiazol-2-yl)-acetamide] | –
5.54 | measurable activity | ~5.52 | Cc1nc(SCC(=O)Nc2nc(-c3cccs3)cs2)nc(O)c1C [Compound 9bs, 2-(4-Hydroxy-5,6-dimethyl-pyrimidin-2-ylsulfanyl)-N-(4-thiophen-2-yl-thiazol-2-yl)-acetamide] | –
– | – | – | CCc1c(C)nc(SCC(=O)Nc2nc(-c3ccc(OC)cc3)cs2)[nH]c1=O [Compound T16Ainh-A01] | ~6.00
